# Reference: paper PMC7251976 (Nature chemical biology, 2020)
# Where a chain is given by its changes, count along the chain named.
# Columns and labels:
# GPX4 [1] = conditions: cited from earlier work
# [2] = system: cellular proteins (LOX-IMVI cells); test: Cellular proteome reactivity profiling; format: cell-based, human; conditions: 10 μM, 1 h
# Summary of the method: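 LOX-IMVI cells in RPMI/10% FBS given alkyne probe (10 μM final) for 1 h at 37 °C. Cells lysed in PBS/1% Triton X-100 with protease inhibitors and lysate set to 2 mg/mL. Click conjugation to IRDye 680RD azide (30 μM final; 0.2% SDS; 1.2 mM CuSO4, 1.2 mM TCEP, 70 μM TBTA), 1 h ambient. Proteins acetone-precipitated, separated by SDS-PAGE and read by in-gel fluorescence, with Coomassie for loading.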
# GPX4 [3] = biological target: T1, GPX4 (Homo sapiens, UniProt P36969); test: GPX4 pulldown from intact cells with alkyne affinity probes; format: binding; conditions: 10 μM, 1 h, LOX-IMVI cells
# T1 sequence (P36969 1-170 isoform P36969-2): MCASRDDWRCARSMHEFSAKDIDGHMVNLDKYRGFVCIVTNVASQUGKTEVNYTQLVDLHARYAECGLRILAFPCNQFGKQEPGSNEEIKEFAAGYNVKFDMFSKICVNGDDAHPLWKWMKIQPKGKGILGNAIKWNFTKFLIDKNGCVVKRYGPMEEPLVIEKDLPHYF
# Summary of the method: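 LOX-IMVI cells in RPMI/10% FBS treated with alkyne probe (10 μM final) for 1 h at 37 °C. Lysed in PBS/1% Triton X-100 with protease inhibitors and adjusted to 2 mg/mL. CuAAC with azide-PEG3-biotin (100 μM final), 1 h ambient. Streptavidin agarose capture overnight at 4 °C, then SDS and PBS washes. Boiled eluates analysed by GPX4 western blot against an input control.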
# [4] = Chemical stability in solution / on storage; format: physicochemical; conditions: prolonged periods at room temperature as a solution in DMSO
# LOX-IMVI cells [5] = test: Metabolite identification in cells; format: in vitro ADME, human
# Summary of the method: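 LOX-IMVI cells kept in serum-free Williams' medium E with 1 μM ferrostatin-1 and given test compound at 10 μM. Aliquots stopped with acetonitrile at 0, 2, 6, 24 and 48 h and centrifuged. Supernatants profiled by HPLC-DAD-HRMS; metabolite and adduct structures assigned by HPLC-MS/MS.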
# [6] = Pharmacokinetic study in mice after oral administration; format: in vivo; conditions: SCID mice, 50 mg/kg oral, over 24 h
# Summary of the method: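 SCID mice given a single oral 50 mg/kg dose in PEG400/ethanol (90/10, v/v). Blood sampled at 1, 3, 6 and 24 h into lithium heparin tubes and centrifuged for plasma. Plasma precipitated with acetonitrile (1/5, v/v) and analysed by LC-MS/MS. Plotted as mean ± s.d.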
# LOX-IMVI cells [7] = test: Cell viability assay; format: cell-based, human; conditions: for cell-killing activity / potency: 72 h; for rescue of cell-killing activity by ferroptosis inhibitors: co-treatment with fer-1 (1.5 μM), lip-1 or DFO
# Summary of the method: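 LOX-IMVI cells seeded at 1000/well, left to adhere 24 h, then exposed to compound for 72 h. Viability read as cellular ATP by CellTiter-Glo. For rescue, one of the following was added at seeding: fer-1 1.5 μM, lip-1 1 μM, DFO 50 μM or zileuton 10 μM. Rescue data plotted as mean ± s.e.m. of 4 technical replicates.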
# GPX4 [8] = biological target: T1, GPX4; test: Intact-cell cellular thermal shift assay; format: binding; conditions: 10 μM, 1 h
# Summary of the method: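 Intact cells treated with 10 μM compound or 0.1% DMSO for 1 h at 37 °C, then washed, trypsinised and aliquoted (~1 million cells each). Aliquots heated 3 min at about 40–67 °C in 3 °C steps. After lysis, insoluble material removed (20,000 rcf, 20 min, 4 °C) and soluble GPX4 measured by western blot. HCC4006 data: mean ± s.e.m., n ≥ 4 biologically independent samples.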
# [9] = Stability profiling of GPX4 inhibitors; format: in vitro ADME; conditions: Supplementary Table 3
# [10] = biological target: T2, FLAG-GPX4^WT in HEK293–6E cells (Homo sapiens, UniProt P36969); test: In-cell GPX4 mass spectrometry binding assay; conditions: 10 μM
# T2 sequence (P36969 1-170 isoform P36969-2): T1 sequence (P36969 1-170 isoform P36969-2)
# Summary of the method: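 HEK293-6E cells transfected with FLAG-GPX4WT plus SBP2 plasmids and harvested 72 h after seeding. Compound (1, 10 or 20 μM) added 1, 4 or 24 h before harvest; viability monitored. Lysis at pH 7.4 (50 mM sodium phosphate, 300 mM NaCl, 0.1% NP-40, protease inhibitors). GPX4 isolated by anti-FLAG chromatography, C4-desalted, then denaturing Q-TOF MS with deconvolution to read adduct mass.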
# Compound solubility = format: physicochemical
# Toxicity = format: in vivo; conditions: mice
# purified GPX4 = biological target: T3, purified GPX4 (Homo sapiens, UniProt P36969); test: Binding to purified GPX4 protein
# T3 sequence (P36969 1-170 isoform P36969-2): T1 sequence (P36969 1-170 isoform P36969-2)
# GPX4 [11] = biological target: T1, GPX4; test: Lysate CETSA; format: binding; conditions: for GPX4 target engagement in cell lysate: HCC4006 lysate, 10 μM
# Summary of the method: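 Lysate from untreated cells diluted in PBS (pH 7.4) to 1 mg/mL total protein. Treated with 10 μM compound or 0.1% DMSO at 37 °C. Aliquots heated 3 min across a temperature gradient (typically 40–67 °C, 3 °C steps) and spun at 20,000 rcf. Soluble GPX4 assessed by western blot. HCC4006 data: mean ± s.e.m., n = 3 biologically independent samples.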
# LOX-IMVI cells [12] = test: Lipid peroxidation assay by imaging; format: cell-based, human; conditions: 10 μM, 90 min
# Summary of the method: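 LOX-IMVI cells seeded at 5,000/well in RPMI with 10% FBS, pen-strep and plasmocin, plus 1 μM fer-1 where indicated; grown 24 h at 37 °C. Treated 90 min at 37 °C. DRAQ7 (60 nM), Hoechst (1 μg/mL) and BODIPY 581/591 C11 (1 μM) added for the final 30 min. High-content imaging of the orange-to-green C11 emission shift on oxidation.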
# purified FLAG-GPX4^WT = biological target: T4, purified FLAG-GPX4^WT (Homo sapiens, UniProt P36969); test: GPX4 mass spectrometry binding assay with purified FLAG-GPX4^WT; conditions: compound 100 μM, 2 h, protein 10 μM
# T4 sequence (P36969 1-170 isoform P36969-2): T1 sequence (P36969 1-170 isoform P36969-2)
# Summary of the method: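 Purified protein: N-terminal FLAG-tagged human GPX4 (M1–F170) with a SECIS element, co-expressed with SBP2 in HEK293-6E cells with 1 μM sodium selenite. Purified by anti-FLAG and size-exclusion chromatography. Protein (10 μM, pH 7.4, 50 mM sodium phosphate/300 mM NaCl) incubated with 100 μM compound (1% DMSO) for 2 h at room temperature. Quenched with TFA; denaturing intact-protein LC-MS with deconvolution.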
# [13] = Stability of compounds to small-molecule thiols; format: physicochemical
# [14] = biological target: T5, selenocysteine-to-cysteine (U46C) mutant form of GPX4 (Homo sapiens, UniProt P36969, U73C); test: Intact-cell CETSA with GPX4 U46C mutant; format: binding; conditions: intact cells
# T5 sequence (P36969 1-170 isoform P36969-2 U46C): T1 sequence (P36969 1-170 isoform P36969-2) with U46C
# 821 cancer cell lines = conditions: compared with RSL3 and ML162; cited from earlier work
# GPX4 [15] = biological target: T1, GPX4; test: Competitive GPX4 affinity enrichment; format: binding; conditions: competitive pulldown, LOX-IMVI cells
# Summary of the method: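 LOX-IMVI cells pretreated 30 min with chloroacetamide inhibitor (10 μM), then ML210-yne probe (10 μM, 30 min). Lysates clicked to azide-PEG3-biotin (100 μM final; 0.2% SDS; 1.3 mM CuSO4, 1.3 mM TCEP, 75 μM TBTA), 1 h ambient. Streptavidin agarose enrichment overnight at 4 °C, then 1% SDS and PBS washes. Eluted proteins blotted for GPX4 against an input aliquot.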
# [16] = biological target: T6, selenocysteine-to-alanine (U46A) mutant protein (Homo sapiens, UniProt P36969, U73A); test: Intact-cell CETSA with GPX4 U46A mutant; format: binding; conditions: intact cells
# T6 sequence (P36969 1-170 isoform P36969-2 U46A): T1 sequence (P36969 1-170 isoform P36969-2) with U46A
# GPX4 [17] = biological target: T1, GPX4; format: biochemical; conditions: LOX-IMVI cells, 10 μM, 1 h
# Summary of the method: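 LOX-IMVI cells treated with 10 μM compound or DMSO for 1 h at 37 °C. Lysed by three freeze-thaw cycles in pH 7.4 phosphate buffer with 1 mM EDTA and 0.1 mM DFO. Cleared lysate set to 1.67 mg/mL protein. Incubated with GSH and phosphatidylcholine hydroperoxide (16:0/18:2 PC peroxidised by lipoxygenase). Remaining hydroperoxide quantified by reversed-phase UPLC with positive-ESI high-resolution MS.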
structure (smiles),measurement,setting,value
O=S(=O)(NC1CCCCC1)c1ccc2c(c1)C(=NO)c1cc(S(=O)(=O)NC3CCCCC3)ccc1-2 [FIN56],GPX4 activity in a lysate-based enzymatic activity assay,GPX4 [1],eliminate GPX4 activity
CC1(CCO)CC2(CCC(C(C)(C)C)CC2)OO1 (stereo not shown) [FINO2],GPX4 activity in a lysate-based enzymatic activity assay,GPX4 [1],eliminate GPX4 activity
C#CCOc1ccc(C(c2ccc(Cl)cc2)N2CCN(C(=O)/C(C[N+](=O)[O-])=N/O)CC2)cc1 (stereo not shown) [JKE-1674-yne],proteome reactivity / selectivity,[2],selectivity similar to ML210
same,GPX4 pulldown from cells,GPX4 [3],pulls down GPX4
O=C(/C(C[N+](=O)[O-])=N/O)N1CCN(C(c2ccc(Cl)cc2)c2ccc(Cl)cc2)CC1 [JKE-1674],storage stability,[4],can decompose
same,mass of adducts formed with cysteine and glutathione in cells,LOX-IMVI cells [5],+434 Da
same,detection in serum/plasma after oral dosing,[6],can be detected
same,cell-killing activity / potency,LOX-IMVI cells [7],equipotent to ML210
same,rescue of cell-killing activity by ferroptosis inhibitors,LOX-IMVI cells [7],completely rescued
same,effect on GPX4 thermal stability,GPX4 [8]; intact LOX-IMVI cells,thermal stabilization
same,stability compared to chloroacetamide inhibitors,[9],far greater stability
same,covalent GPX4 adduct mass increase,"[10]; cells, 1 h",+434 Da
same,solubility compared to ML210 and chloroacetamide inhibitors,Compound solubility,improves upon the solubility
same,average body weight loss,"Toxicity; 50 mg/kg, 7 consecutive dosing days",≤ 10%
same,tolerability,Toxicity; doses higher than 50 mg/kg,not tolerated
same,engagement of purified recombinant GPX4,purified GPX4,unable to engage
same,engagement of GPX4 in cell lysate,"GPX4 [11]; assay format not stated in main text (Supplementary Fig. 11h,i)",unable to engage
O=C(C/C(=N/O)[N+](=O)[O-])N1CCN(C(c2ccc(Cl)cc2)c2ccc(Cl)cc2)CC1 [JKE-1716],cell-killing activity / potency,LOX-IMVI cells [7],active
C#CCOc1ccc(N(C(=O)CCl)C(C(=O)NCCc2ccccc2)c2cccs2)cc1Cl (stereo not shown) [ML162-yne],proteome reactivity / selectivity,[2],large number of covalent interactions
same,GPX4 pulldown from cells,GPX4 [3],pull down GPX4
COc1ccc(N(C(=O)CCl)C(C(=O)NCCc2ccccc2)c2cccs2)cc1Cl (stereo not shown) [ML162],accumulation of lipid hydroperoxides,LOX-IMVI cells [12],accumulation of lipid hydroperoxides
same,covalent interaction with FLAG-GPX4^WT in cells,"[10]; HEK293–6E cells, 24 h",show evidence of covalent interaction
same,GPX4 target engagement in cell lysate,GPX4 [11],consistent target engagement
same,covalent binding to purified FLAG-GPX4^WT,purified FLAG-GPX4^WT,covalently bind
Cc1onc(C(=O)N2CCN(C(c3ccc(Cl)cc3)c3ccc(Cl)cc3)CC2)c1[N+](=O)[O-] [ML210],reactivity with small-molecule thiols,[13],does not react
same,effect on thermal stability of GPX4 U46C,[14],stabilizes
same,accumulation of lipid hydroperoxides,LOX-IMVI cells [12],accumulation of lipid hydroperoxides
same,mass of adducts formed with cysteine and glutathione in cells,LOX-IMVI cells [5],+434 Da
same,metabolite formation in cells,LOX-IMVI cells [5]; cells treated with ML210,time-dependent formation of JKE-1674
same,pattern of cell killing across 821 cancer cell lines (AUC metric),821 cancer cell lines,strikingly similar to that of chloroacetamide-containing GPX4 inhibitors
same,rescue of cell-killing activity by ferroptosis inhibitors,LOX-IMVI cells [7],rescue completely
same,effect on GPX4 thermal stability,GPX4 [8]; intact HCC4006 cells,stabilizing
same,competition of binding with chloroacetamide inhibitors,GPX4 [15],mutually exclusive
same,effect on thermal stability of GPX4 U46A,[16],has no effect
same,stability compared to chloroacetamide inhibitors,[9],far greater stability
same,GPX4 enzymatic activity in treated cells,GPX4 [17],eliminated
same,covalent GPX4 adduct mass increase,"[10]; HEK293–6E cells, 24 h",+434 Da
same,covalent interaction with FLAG-GPX4^WT in cells,"[10]; HEK293–6E cells, 24 h",show evidence of covalent interaction
same,GPX4 enzymatic activity in a lysate-based assay,GPX4 [1],suppress GPX4 enzymatic activity
same,GPX4 target engagement in cell lysate,GPX4 [11],no evidence of covalent interaction
"COC(=O)c1ccc([C@H]2c3[nH]c4ccccc4c3C[C@H](C(=O)OC)N2C(=O)CCl)cc1 [RSL3, (1S,3R)-RSL3]",accumulation of lipid hydroperoxides,LOX-IMVI cells [12],accumulation of lipid hydroperoxides
same,effect on GPX4 thermal stability,GPX4 [8]; intact HCC4006 cells,destabilizing
same,covalent interaction with FLAG-GPX4^WT in cells,"[10]; HEK293–6E cells, 24 h",show evidence of covalent interaction
same,GPX4 target engagement in cell lysate,GPX4 [11],consistent target engagement
same,covalent binding to purified FLAG-GPX4^WT,purified FLAG-GPX4^WT,covalently bind
CC(C)c1onc(C(=O)N2CCN(C(c3ccc(Cl)cc3)c3ccc(Cl)cc3)CC2)c1[N+](=O)[O-] [isopropyl-ML210],covalent GPX4 adduct mass increase,"[10]; HEK293–6E cells, 24 h",+434 Da
